# Assay outcomes from PubChem.
# PHOSPHO1 block – blocks human PHOSPHO1 phosphatase activity | Q8TCT1 | recombinant PHOSPHO1, absorbance phosphatase assay | inhibition, % at 13.3 µM | actives 1.1% (n = 290,000) | AID 1565; in the data active = inhibition above about 60%
# PKD1 kinase inh – inhibitors of human PKD1 kinase. Q15139. PKD1 kinase fluorescence polarization assay. inhibition, % (concentration not given with the values). actives 0.056% (n = 200,000); in the data active = inhibition above about 50%
# p47phox inh – p47phox (human) inhibition; p47phox/p22phox peptide binding, fluorescence polarization, 2 h; inhibition, % at 24.7 µM; actives 0.53% (n = 220,000); AID 1274;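 active = inhibition above about 30%, limit read from the data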;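 note: 0% = p47phox with labelled peptide and 100% = labelled peptide alone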
# ABCB1 inh – inhibitors of human ABCB1 transporter, ABCG2 counter-screen. P08183. CCRF-Adr cells, JC-1 efflux, flow cytometry. inhibition, % at 6.6 µM. actives 0.067% (n = 190,000). AID 1326; in the data active = inhibition above about 40%;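 note: 0% = vehicle and 100% = reference inhibitor; higher value means more JC-1 retained so stronger ABCB1 efflux block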
# HSV augment – HSV replication enhancement. HSV replication augmentation in cells, fold increase. maximum fold increase. actives 0.005% (n = 220,000). AID 1956; in the data active = maximum fold increase above about 1.5; tested in PC3 cells
# ABCG2 inh – blocks JC-1 efflux by human ABCG2 transporter. Q9UNQ0. IgMXP3 cells, flow cytometry. inhibition, % at 6.6 µM. actives 0.1% (n = 190,000). AID 1325;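 active = inhibition above 80%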;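 note: 0% = DMSO and 100% = nicardipine control wells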
#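 Read-out basis: Efflux inhibition in percent versus controls | Test system: ABCG2 IgMXP3 and barcoded ABCB1 CCRF-Adr cell mix | Quantity: 3 million cells/mL in well | Schedule: 10 min at 25 °C | Control set: Nicardipine as high control, DMSO as low control | Reagent: JC-1 as fluorescent efflux pump substrate | Signal: Flow cytometry of retained JC-1 fluorescence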
# Starred values were filed as active, the others as inactive; i = inactive; x = no result given. The list is not random: actives were taken first. Their share in the collection is about 1.6%.
SMILES,PHOSPHO1 block,PKD1 kinase inh,p47phox inh,ABCB1 inh,HSV augment,ABCG2 inh
O=C(Nc1ccc(O)cc1C(=O)O)c1cccs1,3,-2,-10,-1,i,-1
O=C(CSc1nnc(COc2ccccc2)n1-c1ccccc1)c1ccccc1,76*,-3,-13,-5,i,-4
O=C(c1cc(COc2ccc(F)cc2Cl)on1)N1CCCC(c2ccccc2)C1 (stereo not drawn),43,4,-11,2,i,6
COc1cc(/C=C2\SC(=O)N(CC(=O)Nc3cccc(C)c3)C2=O)cc([N+](=O)[O-])c1O,62*,-11,-18,-2,i,-5
COc1cc(NC(=O)c2cc(S(=O)(=O)N3CCc4ccccc43)cn2C)cc(OC)c1OC,65*,x,x,x,x,x
O=C(CSc1nnc(COc2ccccc2)n1Cc1ccco1)c1ccc(F)cc1,78*,-5,-5,1,i,4
Cc1ccc(-c2cc(-c3ccccc3)c3c(N)c(S(C)(=O)=O)sc3n2)cc1,82*,-8,-21,0,i,2
O=C1c2ccccc2C(=O)C12OC2c1cccc2ccccc12 (stereo not drawn),66*,2,-5,0,i,-9
CCn1c(SCC(=O)c2ccc(O)c(O)c2)nnc1-c1ccc(C)cc1,81*,6,-11,0,i,1
N#Cc1ccc(C(=O)Nc2cccc3ccccc23)c(F)c1,14,x,x,x,x,x
Cc1ccc2cc(C#N)c(SCC(=O)NCc3ccco3)nc2c1,30,10,-31,0,i,8
CCCc1nnc(NC(=O)CCC(=O)N2CCN(Cc3ccc(C)cc3C)CC2)s1,24,x,x,x,x,x
Cn1c(CCNC(=O)OC(C)(C)C)n[nH]c1=S,79*,-2,-3,0,i,3
CCN1CCN(Cc2ccc(NC(=O)c3cc(NC(=O)c4ccc5n[nH]nc5c4)cc(OC)c3)cc2C(F)(F)F)CC1,20,x,-38,x,i,x
Cn1c(=O)c(C(=O)NCCc2ccc(Cl)cc2)c(O)c2ccccc21,40,x,x,x,x,x
CC(=O)Nc1ccc(NS(=O)(=O)c2cc(-c3n[nH]c(=O)c4ccccc34)ccc2C)cc1,32,x,-5,x,i,x
CC(=O)/C(=N\Nc1ccc(C)cc1)N1CCOCC1,65*,-7,0,0,i,-1
Cc1ccc2c([N+](=O)[O-])c(C)ccc2n1,65*,-268,-12,0,i,-1
Cc1cc(C)n(-c2ccc(S(=O)(=O)N3CCOCC3)cc2[N+](=O)[O-])n1,2,x,14,x,i,x
Cc1ccc(NS(=O)(=O)c2ccc(OCC(=O)NCC3CCCO3)cc2)cc1 (stereo not drawn),31,-8,1,0,i,8
O=C(CCCn1c(=S)[nH]c2cc3c(cc2c1=O)OCO3)N1CCN(c2ccc(Cl)cc2)CC1,54,-14,-2,1,i,6
COc1ccc(CCN2CC(C(=O)NCCCn3nc(C)cc3C)CCC2=O)cc1 (stereo not drawn),1,x,x,x,x,x
CC(=O)c1ccc(N2CCN(C(=O)CCCn3c(=S)[nH]c4cc5c(cc4c3=O)OCO5)CC2)cc1,63*,-7,-15,1,i,3
CCN1/C(=C\C(C)=O)Sc2ccc(OC)cc21,61*,35,-6,1,i,3
CCOc1cc(C)ccc1OCc1nnc(SCC(=O)c2cccc([N+](=O)[O-])c2)n1CC,88*,10,-11,2,i,7
SMILES,PHOSPHO1 block,PKD1 kinase inh,p47phox inh,ABCB1 inh,HSV augment,ABCG2 inh
CCn1c(CSc2nc3ccccc3s2)nnc1SCC(=O)c1ccc(O)cc1O,83*,1,-6,0,i,2
COc1cc(CNc2ncc(-c3ccc(Br)cc3)n2C)cc(OC)c1O,20,x,x,x,x,x
Cc1ccc(N2CSC3=C(C#N)C(c4cccs4)CC(=O)N3C2)cc1 (stereo not drawn),57,5,-13,0,i,-2
CCCCCCC(=O)Nc1nc(C)c(-c2csc(Nc3cc(Cl)ccc3C)n2)s1,-79,-1,-27,0,i,0
CCSC1=NC2(CCCCC2)Nc2sc3c(c21)CCCC3,95*,-5,7,0,i,-1
CC(=O)NN1C(=O)/C(=C\c2ccc(Cl)cc2)SC1=S,24,7,-14,1,i,7
S=c1[nH]nc(COc2ccc(Cl)cc2)o1,103*,-18,-8,2,i,9
